# Activity calls are given as the source filed them. The rule behind the calls is not given here.
# Key:
# [1] = target: RAC-alpha serine/threonine-protein kinase (Homo sapiens, UniProt P31749); test: Binding affinity to GST-tagged PH domain of AKT (unknown origin) by surface Plasmon resonance spectroscopy
# Procedure, shortened: (§1)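 SPR: GST-tagged PH domain fusion protein immobilized on CM5 chip by amine coupling to about 17000 RU. Analyte injected at 1–20 µM at 30 µL/min; DMSO in samples and running buffer ≤1% (v/v). Kd obtained from sensorgram fitting.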
# LNCaP [2] = test: Antiproliferative activity against human LNCAP cells assessed as suppression of cell viability after 24 hrs by MTT assay; format: functional, cell-based
# Procedure, shortened: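 LNCaP cells seeded at 5000/well on poly-L-lysine-coated plates in 10% FBS; 24 h later exposed to agents in serum-free medium for 24 h. Viability expressed as percent of vehicle control; IC50 derived.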
# LNCaP [3] = test: Induction of PHLPP1 localization to human LNCAP cell membrane at 5 uM after 24 hrs by immunofluorescence staining analysis; format: functional, cell-based
# Procedure, shortened: (§2)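 LNCaP cells on poly-L-lysine-coated surfaces, treated in serum-free medium for 24 h. Fixed in 4% formaldehyde, permeabilized with 0.1% Triton X-100, blocked in 1% FBS, primary antibody (1:300) overnight, then Alexa Fluor secondary 2 h; DAPI nuclei; confocal imaging with cross-sectional fluorescence intensity analysis.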
# [4] = target: T1, PH domain leucine-rich repeat-containing protein phosphatase 1 (Homo sapiens, UniProt O60346); test: Inhibition of PHLPP1-mediated reduction in phosphorylation of MDM2 in human PC3 cells after 24 hrs by Western blot analysis; format: cell-based; settings: PC-3
# Procedure, shortened: (§3)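 LNCaP or PC-3 cells treated at various concentrations for 24 h in serum-free medium. Lysed in SDS buffer (50 mM Tris pH 8, 10 mM EDTA, 1% SDS, protease inhibitors); equal protein run on SDS-PAGE and transferred to nitrocellulose. Primary antibodies 1:1000 overnight at 4 °C, HRP secondary 1:2000; detected by ECL.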
# [5] = target: T1, PH domain leucine-rich repeat-containing protein phosphatase 1; test: Inhibition of PHLPP1-mediated reduction in phosphorylation of Akt at Ser473 in human LNCAP cells after 24 hrs by Western blot analysis; format: cell-based; procedure, shortened: as §3
# [6] = target: T1, PH domain leucine-rich repeat-containing protein phosphatase 1; test: Inhibition of PHLPP1-mediated reduction in phosphorylation of MDM2 in human LNCAP cells after 24 hrs by Western blot analysis; format: cell-based; procedure, shortened: as §3
# [7] = target: T1, PH domain leucine-rich repeat-containing protein phosphatase 1; test: Inhibition of PHLPP1-mediated reduction in phosphorylation of Akt at Thr308 in human PC3 cells after 24 hrs by Western blot analysis; format: cell-based; settings: PC-3; procedure, shortened: as §3
# Scaffold protein ILK = target: T2, Scaffold protein ILK (Homo sapiens, UniProt Q13418); test: Binding affinity to GST-tagged PH domain of ILK (unknown origin) by surface Plasmon resonance spectroscopy; procedure, shortened: as §1
# T2 sequence (Q13418 whole entry): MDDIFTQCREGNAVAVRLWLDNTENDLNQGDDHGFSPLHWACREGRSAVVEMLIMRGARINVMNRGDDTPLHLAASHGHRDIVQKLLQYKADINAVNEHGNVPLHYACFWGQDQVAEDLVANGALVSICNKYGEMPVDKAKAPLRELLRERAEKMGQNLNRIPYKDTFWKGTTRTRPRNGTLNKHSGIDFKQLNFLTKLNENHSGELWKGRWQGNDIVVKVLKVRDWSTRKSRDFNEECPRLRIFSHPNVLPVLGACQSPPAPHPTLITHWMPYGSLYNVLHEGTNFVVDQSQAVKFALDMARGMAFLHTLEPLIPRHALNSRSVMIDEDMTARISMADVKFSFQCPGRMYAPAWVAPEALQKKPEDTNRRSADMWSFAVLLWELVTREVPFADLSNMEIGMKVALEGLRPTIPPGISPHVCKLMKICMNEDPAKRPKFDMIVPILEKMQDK
# [8] = target: T1, PH domain leucine-rich repeat-containing protein phosphatase 1; test: Inhibition of PHLPP1-mediated reduction in phosphorylation of Akt at Ser473 in human PC3 cells after 24 hrs by Western blot analysis; format: cell-based; settings: PC-3; procedure, shortened: as §3
# [9] = target: T3, 3-phosphoinositide-dependent protein kinase 1 (Homo sapiens, UniProt O15530); test: Binding affinity to GST-tagged PH domain of PDK1 (unknown origin) by surface Plasmon resonance spectroscopy; procedure, shortened: as §1
# T3 sequence (O15530 whole entry): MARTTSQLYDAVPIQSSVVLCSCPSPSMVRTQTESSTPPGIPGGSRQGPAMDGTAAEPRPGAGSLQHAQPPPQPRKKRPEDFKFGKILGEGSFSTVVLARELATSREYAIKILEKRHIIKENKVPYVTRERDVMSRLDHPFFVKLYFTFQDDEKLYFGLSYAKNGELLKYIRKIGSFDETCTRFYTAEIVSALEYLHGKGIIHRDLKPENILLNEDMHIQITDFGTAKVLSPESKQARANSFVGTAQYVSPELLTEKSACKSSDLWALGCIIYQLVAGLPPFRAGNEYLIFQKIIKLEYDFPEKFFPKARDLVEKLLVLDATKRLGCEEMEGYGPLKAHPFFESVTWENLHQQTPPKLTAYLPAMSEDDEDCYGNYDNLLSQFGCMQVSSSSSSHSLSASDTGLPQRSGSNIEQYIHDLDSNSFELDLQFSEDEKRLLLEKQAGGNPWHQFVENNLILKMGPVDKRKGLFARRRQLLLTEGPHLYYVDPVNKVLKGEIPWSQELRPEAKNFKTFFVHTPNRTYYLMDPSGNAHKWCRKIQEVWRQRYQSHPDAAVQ
# PrEC = test: Antiproliferative activity against human PrEC cells assessed as suppression of cell viability after 24 hrs by MTT assay in serum free medium; format: cell-based
# [10] = target: T1, PH domain leucine-rich repeat-containing protein phosphatase 1; test: Binding affinity to GST-tagged PH domain of PHLPP1 (unknown origin) by surface Plasmon resonance spectroscopy; procedure, shortened: as §1
# [11] = target: T1, PH domain leucine-rich repeat-containing protein phosphatase 1; test: Inhibition of PHLPP1-mediated reduction in phosphorylation of Akt at Thr308 in human LNCAP cells after 24 hrs by Western blot analysis; format: cell-based; procedure, shortened: as §3
# PC-3 [12] = test: Antiproliferative activity against human PTEN-negative PC3 cells assessed as suppression of cell viability after 24 hrs by MTT assay in serum free medium; format: functional, cell-based
# [13] = target: T1, PH domain leucine-rich repeat-containing protein phosphatase 1; test: Inhibition of PHLPP1-mediated reduction in phosphorylation of IKK in human PC3 cells after 24 hrs by Western blot analysis; format: cell-based; settings: PC-3; procedure, shortened: as §3
# [14] = target: T1, PH domain leucine-rich repeat-containing protein phosphatase 1; test: Inhibition of PHLPP1-mediated reduction in phosphorylation of IKK in human LNCAP cells after 24 hrs by Western blot analysis; format: cell-based; procedure, shortened: as §3
# LNCaP [15] = test: Induction of Akt localization to human LNCAP cell membrane at 5 uM after 24 hrs by immunofluorescence staining analysis; format: functional, cell-based; procedure, shortened: as §2
# LNCaP [16] = test: Induction of PHLPP1 localization to human LNCAP cell membrane at 10 uM after 24 hrs by immunofluorescence staining analysis; format: functional, cell-based; procedure, shortened: as §2
# LNCaP [17] = test: Induction of Akt localization to human LNCAP cell membrane at 10 uM after 24 hrs by immunofluorescence staining analysis; format: functional, cell-based; procedure, shortened: as §2
# PC-3 [18] = test: In vivo antitumor efficacy in human PC3 cells xenografted athymic nude mouse assessed as inhibition of tumor growth at 50 mg/kg, ip for 21 days relative to vehicle treated control; format: functional, organism-based; design: dose 50 mg/kg
# Procedure, shortened: (§4)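 Athymic nude mice given PC-3 cells sc (1 × 10⁶ per mouse); at about 50 mm³, randomized (n = 7) and dosed once daily for 21 days either ip at 50 mg/kg (vehicle saline/PEG400/DMSO/Tween 80, 65:20:10:5) or by oral gavage at 100 mg/kg (vehicle 0.5% methylcellulose/0.1% Tween 80 in water). Tumor volume measured weekly by calipers (width² × length × 0.52); phospho-proteins checked by Western blotting of tumor lysates.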
# PC-3 [19] = test: In vivo antitumor efficacy in human PC3 cells xenografted athymic nude mouse assessed as decrease in phosphorylation of MDM2 in tumor at 100 mg/kg, po for 21 days relative to vehicle treated control; format: functional, organism-based; design: dose 100 mg/kg; procedure, shortened: as §4
# PC-3 [20] = test: In vivo antitumor efficacy in human PC3 cells xenografted athymic nude mouse assessed as decrease in phosphorylation of Akt at Ser473 in tumor at 100 mg/kg, po for 21 days relative to vehicle treated control; format: functional, organism-based; design: dose 100 mg/kg; procedure, shortened: as §4
# LNCaP [21] = test: Induction of Akt-PHLPP1 complex to human LNCAP cell membrane after 24 hrs by immunofluorescence staining analysis; format: functional, cell-based
# PC-3 [22] = test: In vivo antitumor efficacy in human PC3 cells xenografted athymic nude mouse assessed as decrease in phosphorylation of IKK in tumor at 100 mg/kg, po for 21 days relative to vehicle treated control; format: functional, organism-based; design: dose 100 mg/kg; procedure, shortened: as §4
# PC-3 [23] = test: In vivo antitumor efficacy in human PC3 cells xenografted athymic nude mouse assessed as inhibition of tumor growth at 100 mg/kg, po for 21 days relative to vehicle treated control; format: functional, organism-based; design: dose 100 mg/kg; procedure, shortened: as §4
# PC-3 [24] = test: In vivo antitumor efficacy in human PC3 cells xenografted athymic nude mouse assessed as decrease in phosphorylation of Akt at Thr308 in tumor at 100 mg/kg, po for 21 days relative to vehicle treated control; format: functional, organism-based; design: dose 100 mg/kg; procedure, shortened: as §4
# Sequence of RAC-alpha serine/threonine-protein kinase (P31749 whole entry, the tested form may be a part): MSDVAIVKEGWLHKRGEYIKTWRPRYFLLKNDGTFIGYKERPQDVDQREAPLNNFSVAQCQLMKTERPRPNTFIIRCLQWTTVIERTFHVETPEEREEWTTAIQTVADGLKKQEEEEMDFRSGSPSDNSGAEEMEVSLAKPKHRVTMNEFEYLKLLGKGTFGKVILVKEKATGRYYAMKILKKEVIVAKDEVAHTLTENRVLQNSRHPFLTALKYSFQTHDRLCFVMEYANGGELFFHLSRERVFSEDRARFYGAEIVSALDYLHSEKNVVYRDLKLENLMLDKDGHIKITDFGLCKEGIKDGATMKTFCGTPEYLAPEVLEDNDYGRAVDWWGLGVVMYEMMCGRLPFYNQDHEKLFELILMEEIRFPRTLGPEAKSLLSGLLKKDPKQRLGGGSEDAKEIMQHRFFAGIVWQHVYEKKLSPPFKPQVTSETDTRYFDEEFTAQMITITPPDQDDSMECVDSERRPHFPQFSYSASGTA
# T1 sequence (O60346 whole entry, the tested form may be a part): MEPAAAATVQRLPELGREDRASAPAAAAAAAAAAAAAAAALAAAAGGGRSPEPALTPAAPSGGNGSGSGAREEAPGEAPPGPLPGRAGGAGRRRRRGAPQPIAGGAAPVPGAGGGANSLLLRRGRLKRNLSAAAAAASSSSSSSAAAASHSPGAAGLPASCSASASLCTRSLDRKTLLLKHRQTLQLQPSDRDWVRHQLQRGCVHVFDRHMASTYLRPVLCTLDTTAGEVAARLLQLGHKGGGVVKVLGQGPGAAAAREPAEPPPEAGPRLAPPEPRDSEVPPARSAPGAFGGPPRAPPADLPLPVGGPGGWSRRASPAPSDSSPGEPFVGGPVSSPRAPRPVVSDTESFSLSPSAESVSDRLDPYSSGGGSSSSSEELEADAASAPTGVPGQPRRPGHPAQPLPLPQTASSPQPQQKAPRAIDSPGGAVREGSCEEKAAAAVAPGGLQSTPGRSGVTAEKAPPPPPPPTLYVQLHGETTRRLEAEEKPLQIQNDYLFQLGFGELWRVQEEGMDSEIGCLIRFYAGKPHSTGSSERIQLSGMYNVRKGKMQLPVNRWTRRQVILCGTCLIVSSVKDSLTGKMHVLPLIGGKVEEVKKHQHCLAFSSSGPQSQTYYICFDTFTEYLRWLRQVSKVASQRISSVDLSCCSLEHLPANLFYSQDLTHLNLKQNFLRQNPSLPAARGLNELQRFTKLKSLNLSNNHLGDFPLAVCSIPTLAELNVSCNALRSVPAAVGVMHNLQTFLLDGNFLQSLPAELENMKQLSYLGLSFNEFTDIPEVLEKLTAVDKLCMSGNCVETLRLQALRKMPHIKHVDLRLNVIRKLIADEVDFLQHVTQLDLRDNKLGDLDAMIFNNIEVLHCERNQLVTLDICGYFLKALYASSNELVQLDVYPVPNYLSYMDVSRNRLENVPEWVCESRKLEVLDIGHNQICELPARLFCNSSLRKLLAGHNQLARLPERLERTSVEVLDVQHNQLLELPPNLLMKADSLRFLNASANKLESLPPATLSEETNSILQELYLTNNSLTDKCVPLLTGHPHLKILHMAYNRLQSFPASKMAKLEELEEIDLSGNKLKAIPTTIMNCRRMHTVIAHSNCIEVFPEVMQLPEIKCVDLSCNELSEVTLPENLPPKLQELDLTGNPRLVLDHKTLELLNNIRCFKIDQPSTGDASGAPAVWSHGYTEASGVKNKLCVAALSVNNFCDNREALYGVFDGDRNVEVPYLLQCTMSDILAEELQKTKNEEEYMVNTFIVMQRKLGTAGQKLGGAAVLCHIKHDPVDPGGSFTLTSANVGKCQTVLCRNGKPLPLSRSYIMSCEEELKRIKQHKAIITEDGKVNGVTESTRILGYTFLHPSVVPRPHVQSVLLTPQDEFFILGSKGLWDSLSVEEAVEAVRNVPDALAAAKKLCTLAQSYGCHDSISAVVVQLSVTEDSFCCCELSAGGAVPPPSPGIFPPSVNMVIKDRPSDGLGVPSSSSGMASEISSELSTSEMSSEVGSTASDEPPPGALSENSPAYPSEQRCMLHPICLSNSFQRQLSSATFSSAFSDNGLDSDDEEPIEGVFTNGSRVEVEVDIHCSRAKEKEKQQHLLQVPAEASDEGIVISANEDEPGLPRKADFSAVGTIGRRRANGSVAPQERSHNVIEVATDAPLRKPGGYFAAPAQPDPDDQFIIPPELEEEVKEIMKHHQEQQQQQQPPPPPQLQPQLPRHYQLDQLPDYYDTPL
smiles,measurement,setting,value
Cc1cc(O)cc2c1OC(C)(CCCC(C)C)CC2 (centres undefined),Kd,[1],0.41 µM
same,IC50,LNCaP [2],7.5 µM
CC(C)CCCC1(C)CCc2cc(O)cc(C(F)(F)F)c2O1 (centres undefined),Kd,[1],0.45 µM
same,IC50,LNCaP [2],8 µM
CC(C)CCCC1(C)CCc2ccc(O)c(O)c2O1 (centres undefined),Kd,[1],0.98 µM
same,IC50,LNCaP [2],23 µM
CC(C)CCCC1(C)CCc2cc(O)cc(Br)c2O1 (centres undefined),Kd,[1],0.39 µM
same,IC50,LNCaP [2],8 µM
CC(C)CCCC1(C)CCc2cc(O)cc(O)c2O1 (centres undefined),Kd,[1],1.18 µM
same,IC50,LNCaP [2],27 µM
COc1cc(O)cc2c1OC(C)(CCCC(C)C)CC2 (centres undefined),Kd,[1],1.88 µM
same,IC50,LNCaP [2],26 µM
Cc1cc(O)cc2c1NC(C)(CCCC(C)C)CC2 (centres undefined),Kd,[1],0.03 µM
same,IC50,LNCaP [2],10 µM
CC(C)CCCC1(C)CC(=O)c2cc(O)ccc2O1 (centres undefined),Kd,[1],0.28 µM
same,IC50,LNCaP [2],> 30 µM
CC(C)CCCC1(C)CCc2c(O)cccc2O1 (centres undefined),Kd,[1],0.34 µM
same,IC50,LNCaP [2],11 µM
CC(C)CCCC1(C)CCc2cc(S(N)(=O)=O)cc(Br)c2O1 (centres undefined),Activity,LNCaP [3],Active
same,inhibition,[4],Dose-dependent effect
same,inhibition,[5],Dose-dependent effect
same,inhibition,[6],Dose-dependent effect
same,inhibition,[7],inactive
same,Kd,Scaffold protein ILK,13.1 µM
same,inhibition,[8],Dose-dependent effect
same,Kd,[9],11.1 µM
same,Activity,PrEC,Non-toxic
same,Kd,[10],0.69 µM
same,Kd,[1],0.22 µM
same,inhibition,[11],inactive
same,IC50,LNCaP [2],4.5 µM
same,Activity,PC-3 [12],Active
same,inhibition,[13],Dose-dependent effect
same,inhibition,[14],Dose-dependent effect
same,Activity,LNCaP [15],Active
COc1cc2c(c(C)c1C)OC(C)(CCCC(C)C)CC2 (centres undefined),Activity,PrEC,Non-toxic
same,Kd,[1],8.5 µM
same,IC50,LNCaP [2],> 30 µM
same,Activity,PC-3 [12],inactive
CC(C)CCCC1(C)CCc2cc(S(N)(=O)=O)cc(F)c2O1 (centres undefined),Activity,LNCaP [16],inactive
same,inhibition,[5],inactive
same,inhibition,[8],inactive
same,Kd,[1],0.35 µM
same,IC50,LNCaP [2],20 µM
same,Activity,LNCaP [17],inactive
CC(C)CCCC1(C)CCc2cc(O)cc(F)c2O1 (centres undefined),Kd,[1],0.34 µM
same,IC50,LNCaP [2],9 µM
CC(C)CCCC1(C)CCc2cc(O)ccc2O1 (centres undefined),Kd,[1],0.35 µM
same,IC50,LNCaP [2],10 µM
Cc1c(O)cc2c(c1C)OC(C)(CCCC(C)C)CC2 (racemic),Kd,[1],0.52 µM
CC(C)CCCC1(C)CCc2cc(N)ccc2O1 (centres undefined),Kd,[1],0.21 µM
same,IC50,LNCaP [2],> 30 µM
Cc1c(O)cc2c(c1C)OC(C)(CCCC(C)C)CC2=O (centres undefined),Kd,[1],0.41 µM
Cc1cc(O)cc2c1OC(C)(CCCC(C)C)CC2=O (centres undefined),Kd,[1],0.32 µM
same,IC50,LNCaP [2],18 µM
Cc1c(O)cc2c(c1C)O[C@](C)(CCCC(C)C)CC2,Activity,PC-3 [18],Active
same,Activity,LNCaP [16],Active
same,Activity,PC-3 [19],inactive
same,Activity,PC-3 [20],inactive
same,inhibition,[4],Dose-dependent effect
same,Activity,LNCaP [21],Dose-dependent effect
same,Activity,PC-3 [22],inactive
same,inhibition,[5],Dose-dependent effect
same,inhibition,[6],Dose-dependent effect
same,inhibition,[7],inactive
same,inhibition,[8],Dose-dependent effect
same,Activity,PrEC,Non-toxic
same,inhibition,[11],inactive
same,inhibition,[13],Dose-dependent effect
same,Activity,PC-3 [23],inactive
same,inhibition,PC-3 [24],inactive
same,inhibition,[14],Dose-dependent effect
same,Activity,LNCaP [17],Active
Cc1c(O)cc2c(c1C)O[C@](C)(CCC[C@H](C)CCC[C@H](C)CCCC(C)C)CC2 [GAMMA-TOCOPHEROL],IC50,LNCaP [2],> 100 µM

# Source: ChEMBL document CHEMBL3414473
